Data published in paper PMC11063762 (Molecular Cancer Therapeutics, 2024).
Entries after “also recorded” stand apart in the source; their conditions may differ. Blank lines part the entries; values can stand above or below the compound they belong to.

Legend:
[1] = Long-term chemical stability at ambient conditions; format: physicochemical
[2] = Particle size by dynamic light scattering; format: physicochemical; settings: 5% aqueous mannitol, monomodal
[3] = target: cathepsin S (CTSS) (Homo sapiens, UniProt P25774); assay: Enzyme-mediated metabolism of SDX-7320 in vitro; format: in vitro ADME; settings: 0.5 mg/mL SDX-7320, 37°C, LC/MS
[4] = test system: cathepsin isoforms L, H, C, K, and B; assay: Enzyme-mediated metabolism of SDX-7320 in vitro; format: in vitro ADME, human; settings: 0.5 mg/mL SDX-7320, 37°C, LC/MS
[5] = target: T1, METAP2 (Homo sapiens, UniProt P50579); assay: In vitro competition binding to METAP2; settings: competition with biotinylated SDX-9280
[6] = target: T1, METAP2; assay: METAP2 aminopeptidase enzyme activity assay; format: biochemical
[7] = CNS exposure; format: in vivo; settings: rat, intravenous, equimolar small molecule doses
Method in brief: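 Plasma and CSF levels of the small-molecule inhibitor were measured in rats after intravenous dosing of the polymer conjugate, the free inhibitor or a comparator inhibitor, all at equimolar small-molecule doses. CSF was sampled near plasma Tmax. For the rapidly metabolised comparator, its active metabolite (M-IV) was measured rather than the parent.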

[8] = Rat functional observation battery; format: in vivo; settings: single dose 3, 10 and 30 mg/kg, 12 and 36 hours post-dose, GLP
Method in brief: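 Under GLP, male experimentally naïve CD [Crl:CD(SD)] rats, about 8 weeks old, received a single s.c. dose of 3, 10 or 30 mg/kg (ten/group). A functional observation battery was run pre-dose (day −1) and at 12 and 36 h post-dose. Mortality, clinical observations and body weights were also recorded.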

[9] = test system: EO771 tumors; assay: EO771 triple-negative breast cancer allograft model; format: in vivo, mouse; settings: 24 mg/kg SC, Q4D
Method in brief: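 Female C57Bl/6j mice, ovariectomized at 4 weeks, had EO771 cells implanted into the fourth mammary fat pad at about 18 weeks under ether anesthesia. At about 20 mm3, mice (8/group) began s.c. vehicle (5% mannitol/water, Q4D) or test compound (24 mg/kg, Q4D × 4). Tumors were excised on day 15 and formalin-fixed, paraffin-embedded. Sections were immunostained for Ki67 or CD31, scored as positive cells per tissue area. Volume: two-way ANOVA with Sidak. Staining: unpaired t test.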

[10] = test system: MDA-MB-231 tumors; assay: MDA-MB-231 TNBC model in chick embryos; format: in vivo, chick embryo; settings: 15, 90 μg
Method in brief: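 MDA-MB-231 cells were inoculated into fertilized White Leghorn eggs on embryonic day E9. From E11, embryos received vehicle, test compound (15 or 90 μg, every four days, two doses) or paclitaxel positive control (2.1 μg, every other day, four doses). Metastatic invasion into the lower chorioallantoic membrane was assessed. Tumors were dissected on E19.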

[11] = test system: BT-474 tumors; assay: BT-474 HER-2+, estrogen receptor-positive breast cancer xenograft model; format: in vivo, mouse; settings: 6, 12 mg/kg, s.c., every four days
Method in brief: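 Female athymic nude mice got a 90-day 0.72 mg β-estradiol pellet s.c. Three days later, 2 × 10^7 cells in 50% Matrigel/50% RPMI1640 went into the fourth mammary fat pad. Mice were randomized at tumors >95 mm3 (8/group). Test compound, freshly prepared in 5% mannitol/water, was given s.c. Q4D × 9. Tumor volume was analysed by mixed-effects model with Dunnett comparisons.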

[12] = test system: BT-474 tumors; assay: RNA sequencing of BT-474 xenograft tumors; format: in vivo, mouse; settings: 12 mg/kg, RNA-seq versus vehicle
Method in brief: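 Orthotopic BT-474 tumors came from estrogen-supplemented nude mice dosed s.c. every four days with 12 mg/kg test compound (n = 5) or vehicle (n = 6). At necropsy, tumor portions were snap-frozen and stored at −80°C for RNA isolation and sequencing. Differentially expressed genes versus vehicle were identified, then pathway enrichment analysis was run (pathways with P ≤ 0.01 reported).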

[13] = test system: panel of receptors/transporters (n = 38); assay: Off-target selectivity screening, receptor/transporter binding panel; settings: up to 10 μmol/L
[14] = test system: panel of enzymes (n = 6); assay: Off-target selectivity screening, enzyme panel; format: biochemical; settings: up to 10 μmol/L
[15] = target: METAP1 (Homo sapiens, UniProt P53582); assay: METAP1 aminopeptidase enzyme activity assay; format: biochemical; settings: up to 1000 nmol/L
[16] = test system: HUVEC; assay: HUVEC proliferation; format: cell-based, human; settings: 72 hours
Method in brief: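 HUVEC were grown in EBM-2/EGM-2 with 2% FBS and 2X gentamicin, seeded at 5,000 cells/well and left overnight. Compounds were diluted in DMSO, then in the same medium (final DMSO 0.1%). After 72 h at 37°C, CellTiter 96 Aqueous One reagent was added for 3 h at 37°C and A490 read. The mean A490 of highest-concentration wells was subtracted, and IC50 came from a four-parameter variable-slope log(inhibitor)-response fit.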

[17] = test system: B16-F10 melanoma cells; assay: B16-F10 syngeneic lung metastasis model; format: in vivo, mouse; settings: TNP-470 30 mg/kg every other day x 6, day 15
Method in brief: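 Female C57BL/6NTac mice (8/group) received B16-F10 melanoma cells by tail vein. Cells were grown in DMEM with 5% FBS at 37°C under 5% CO2. Dosing began 24 h after injection: saline vehicle, test compound 25 mg/kg Q4D × 3, and a reference METAP2 inhibitor 30 mg/kg Q2D × 6. Lungs were excised on day 15 and visible metastases counted by stereomicroscope. Two-tailed Student t test.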

[18] = cited from earlier work

T1 sequence (P50579 whole entry): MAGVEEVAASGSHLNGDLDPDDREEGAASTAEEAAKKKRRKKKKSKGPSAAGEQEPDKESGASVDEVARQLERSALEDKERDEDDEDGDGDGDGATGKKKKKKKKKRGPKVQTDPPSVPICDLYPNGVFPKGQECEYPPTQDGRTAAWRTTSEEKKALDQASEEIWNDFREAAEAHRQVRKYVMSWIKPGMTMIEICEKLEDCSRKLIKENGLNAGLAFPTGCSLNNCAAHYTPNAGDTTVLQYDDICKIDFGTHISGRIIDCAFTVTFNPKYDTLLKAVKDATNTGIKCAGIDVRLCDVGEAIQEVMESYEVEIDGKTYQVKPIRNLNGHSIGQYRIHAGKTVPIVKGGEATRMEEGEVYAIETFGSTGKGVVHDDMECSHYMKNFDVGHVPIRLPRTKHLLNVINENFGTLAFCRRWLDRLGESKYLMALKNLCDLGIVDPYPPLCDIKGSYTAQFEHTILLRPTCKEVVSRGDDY
cathepsin S (CTSS), sequence (P25774 115-331): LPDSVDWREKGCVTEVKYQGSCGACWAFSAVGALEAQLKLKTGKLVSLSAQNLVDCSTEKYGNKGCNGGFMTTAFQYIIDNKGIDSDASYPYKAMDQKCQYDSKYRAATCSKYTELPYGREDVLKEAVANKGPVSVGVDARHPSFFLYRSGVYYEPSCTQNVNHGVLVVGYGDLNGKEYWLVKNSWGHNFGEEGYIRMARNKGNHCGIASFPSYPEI

Compound: Glycine, N-(2-methyl-1-oxo-2-propen-1-yl)glycyl-L-phenylalanyl-L-leucyl-, 4-nitrophenyl ester, polymer with N-(2-hydroxypropyl)-2-methyl-2-propenamide, reaction products with (3R,4S,5S,6R)-5-methoxy-4-[(2R,3R)-2-methyl-3-(3-methyl-2-buten-1-yl)-2-oxiranyl]-1-oxaspiro[2.5]oct-6-yl N-(trans-4-aminocyclohexyl)carbamate [SDX-7320]
- long-term chemical stability [1]: > 48 months
- particle size distribution Z-average [2]: 10 nm
- release of SDX-7539 from SDX-7320 by cathepsin S [3]: most active isoform; also recorded: highest activity
- release of SDX-7539 from SDX-7320 by cathepsins L, H, C, K, and B [4]: catalytic activity against SDX-7320
- binding to METAP2 by competition ELISA [5]: inactive
- Inhibition of METAP2 aminopeptidase enzyme activity ([6]; up to 10 μg/ml): inactive
- CSF levels of SDX-7539 when dosed as the PDC compared with unconjugated small molecule or TNP-470 [7]: marked reduction in CSF levels
- neurobehavioral FOB findings [8]: No signs of abnormal CNS-related behavioral toxicity; also recorded: no significant behavioral abnormalities
- EO771 tumor growth [9]: significantly inhibited tumor growth
- CD31 staining of dissected EO771 tumors ([9]; anti-angiogenic activity): reduced staining
- Ki67 staining of dissected EO771 tumors ([9]; anti-proliferative activity): reduced staining
- metastasis of MDA-MB-231 tumors (human DNA in lower chorioallantoic membrane) ([10]; every four days, two doses): significantly inhibited metastasis
- MDA-MB-231 tumor blood vessel density (angiogenesis) ([10]; two days prior to termination): significant decrease in blood vessel density
- inhibition of BT-474 tumor growth [11]: significant, dose-dependent inhibition
- expression of hypoxia-regulated genes including HIF1α in BT-474 tumors [12]: significantly reduced

- Off-target activity at receptors/transporters [13]: No effect was observed
- Off-target activity at enzymes [14]: No effect was observed
Compound: CO[C@@H]1[C@H](OC(=O)N[C@H]2CC[C@H](N)CC2)CC[C@]2(CO2)[C@H]1[C@@]1(C)O[C@@H]1CC=C(C)C.O=S(=O)(O)c1ccccc1 (relative stereo) [SDX-9402, Fumagill-6-yl N-(trans-4-aminocyclohexyl)carbamate benzenesulfonic acid salt]

Compound: CO[C@@H]1[C@H](OC(=O)NC(=O)CCl)CC[C@]2(CO2)[C@H]1[C@@]1(C)O[C@@H]1CC=C(C)C [TNP-470, O-(chloroacetyl-carbamoyl) fumagillol]
- time dependence of IC50 against METAP2 ([6]; hallmark of irreversible enzyme inhibitors): time-dependent shifts in IC50
- Inhibition of METAP1 aminopeptidase activity [15]: neither compound inhibited METAP1
- fold less potent than SDX-7539 in HUVEC growth [16]: approximately 3 fold
- outgrowth of B16-F10 melanoma cells in the lungs [17]: identical degree of inhibition
- potency in vitro, fold higher than the natural product fumagillin [18]: 50 fold
